# Tests used:
# [1] = system: Bacillus subtilis; test: Antibacterial activity against penicillin-susceptible Bacillus subtilis ATCC 9372 assessed as bacterial growth inhibition incubated for 24 hrs by CLSI protocol based broth microdilution method; format: functional
# [2] = system: Bacillus pumilus; test: Antibacterial activity against penicillin-susceptible Bacillus pumilus CMCC 63202 assessed as bacterial growth inhibition by broth dilution method; format: functional; settings: time 24 hrs
# How it was run: (§1)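 Broth microdilution in Mueller Hinton broth. A 0.5 McFarland suspension was diluted tenfold, giving an inoculum of 1.5 × 10⁷ cfu/mL. This was added to 2-fold serial compound dilutions from […]. Plates were incubated aerobically at 37 °C for 24 h. MIC was the lowest concentration with no visible turbidity.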
# [3] = system: Staphylococcus aureus; test: Antibacterial activity against erythromycin-susceptible Staphylococcus aureus ATCC 25923 assessed as bacterial growth inhibition incubated for 24 hrs by CLSI protocol based broth microdilution method; format: functional
# [4] = system: Streptococcus pyogenes; test: Antibacterial activity against erythromycin-susceptible Streptococcus pyogenes clinical isolate 1 assessed as bacterial growth inhibition incubated for 24 hrs by CLSI protocol based broth microdilution method; format: functional
# [5] = system: Enterococcus faecalis; test: Antibacterial activity against vancomycin-susceptible Enterococcus faecalis ATCC 29212 assessed as bacterial growth inhibition incubated for 24 hrs by CLSI protocol based broth microdilution method; format: functional
# [6] = system: Pseudomonas aeruginosa; test: Antibacterial activity against penicillin-susceptible Pseudomonas aeruginosa ATCC27853 assessed as bacterial growth inhibition incubated for 24 hrs by CLSI protocol based broth microdilution method; format: functional
# [7] = system: Escherichia coli; test: Antibacterial activity against penicillin-susceptible Escherichia coli ATCC 25922 assessed as inhibition of bacterial growth measured by broth microdilution method; format: functional; settings: time 24 hrs; how it was run: as §1
# [8] = system: Staphylococcus aureus; test: Antibacterial activity against methicillin-resistant Staphylococcus aureus ATCC 43300 assessed as inhibition of bacterial growth by broth microdilution method; format: functional; settings: time 24 hrs
# How it was run: (§2)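 Broth microdilution MIC. A 0.5 McFarland suspension was diluted 10-fold and added at 1.5 × 10⁷ cfu/mL to 2-fold dilutions (0.125–64) in Mueller Hinton broth. Incubated aerobically 24 h at 37 °C. MIC was the lowest concentration with no visible turbidity.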
# [9] = system: Staphylococcus aureus; test: Antibacterial activity against penicillin-resistant Staphylococcus aureus assessed as inhibition of bacterial growth measured by broth microdilution method; format: functional; settings: time 24 hrs; how it was run: as §2
# [10] = system: Staphylococcus aureus; test: Antibacterial activity against Staphylococcus aureus assessed as inhibition of bacterial growth measured by broth microdilution method; format: functional; settings: time 24 hrs; how it was run: as §1
# [11] = system: Staphylococcus epidermidis; test: Antibacterial activity against penicillin-resistant Staphylococcus epidermidis assessed as inhibition of bacterial growth measured by broth microdilution method; format: functional; settings: time 24 hrs
# [12] = system: Streptococcus pyogenes; test: Antibacterial activity against erythromycin-resistant Streptococcus pyogenes 2 assessed as bacterial growth inhibition incubated for 24 hrs by CLSI protocol based broth microdilution method; format: functional
# [13] = system: Enterococcus faecalis; test: Antibacterial activity against vancomycin-resistant Enterococcus faecalis ATCC 51299 assessed as bacterial growth inhibition incubated for 24 hrs by CLSI protocol based broth microdilution method; format: functional
# [14] = system: Staphylococcus aureus; test: Bactericidal activity against erythromycin-susceptible Staphylococcus aureus ATCC 25923 measured after 24 hrs by CLSI protocol based method; format: functional
# How it was run: (§3)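 MBC after broth microdilution. After 24 h, aliquots from clear wells were plated on tryptic soy agar and incubated aerobically 24 h at 37 °C. MBC was the lowest concentration giving no colonies.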
# [15] = system: Staphylococcus aureus; test: Bactericidal activity against methicillin-resistant Staphylococcus aureus ATCC 43300 measured after 24 hrs by CLSI protocol based method; format: functional; how it was run: as §3
# [16] = system: Staphylococcus aureus; test: Bactericidal activity against penicillin-resistant Staphylococcus aureus measured after 24 hrs by CLSI protocol based method; format: functional; how it was run: as §3
# [17] = system: Bacillus subtilis; test: Bactericidal activity against penicillin-susceptible Bacillus subtilis ATCC 9372 measured after 24 hrs by CLSI protocol based method; format: functional
# How it was run: (§4)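 MBC followed on from the 24 h broth microdilution MIC plates. Aliquots from clear wells were spread on tryptic soy agar and incubated aerobically at 37 °C for 24 h. MBC was the minimum concentration giving no colonies.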
# [18] = system: Bacillus pumilus; test: Bactericidal activity against penicillin-susceptible Bacillus pumilus CMCC 63202 measured after 24 hrs by CLSI protocol based method; format: functional; how it was run: as §4
# [19] = system: Staphylococcus epidermidis; test: Bactericidal activity against penicillin-resistant Staphylococcus epidermidis measured after 24 hrs by CLSI protocol based method; format: functional; how it was run: as §3
# [20] = system: Staphylococcus aureus; test: Ratio of MBC to MIC against erythromycin-susceptible Staphylococcus aureus ATCC 25923; format: functional
# How it was run: (§5)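 MBC/MIC ratio from the broth microdilution MIC (24 h, 37 °C, MH broth) and the MBC (clear wells subcultured on tryptic soy agar, 24 h). A ratio ≤4 is read as bactericidal per CLSI.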
# [21] = system: Staphylococcus aureus; test: Ratio of MBC to MIC against penicillin-resistant Staphylococcus aureus; format: functional; how it was run: as §5
# [22] = system: Bacillus subtilis; test: Ratio of MBC to MIC against penicillin-susceptible Bacillus subtilis ATCC 9372; format: functional
# How it was run: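 Ratio of MBC to MIC, both measured by broth microdilution in MH broth (37 °C, 24 h); MBC was scored by subculturing clear wells onto tryptic soy agar for 24 h. Following CLSI, a ratio of 4 or less counts as bactericidal.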
# [23] = system: Bacillus pumilus; test: Ratio of MBC to MIC against penicillin-susceptible Bacillus pumilus CMCC 63202; format: functional; how it was run: as §5
# [24] = system: Staphylococcus epidermidis; test: Ratio of MBC to MIC against penicillin-resistant Staphylococcus epidermidis; format: functional; how it was run: as §5
# [25] = target: T1, Cell division protein FtsZ (Escherichia coli K-12, UniProt P0A9A6); test: Inhibition of FtsZ in Escherichia coli assessed as disruption of Z ring formation
# T1 sequence (P0A9A6 whole entry): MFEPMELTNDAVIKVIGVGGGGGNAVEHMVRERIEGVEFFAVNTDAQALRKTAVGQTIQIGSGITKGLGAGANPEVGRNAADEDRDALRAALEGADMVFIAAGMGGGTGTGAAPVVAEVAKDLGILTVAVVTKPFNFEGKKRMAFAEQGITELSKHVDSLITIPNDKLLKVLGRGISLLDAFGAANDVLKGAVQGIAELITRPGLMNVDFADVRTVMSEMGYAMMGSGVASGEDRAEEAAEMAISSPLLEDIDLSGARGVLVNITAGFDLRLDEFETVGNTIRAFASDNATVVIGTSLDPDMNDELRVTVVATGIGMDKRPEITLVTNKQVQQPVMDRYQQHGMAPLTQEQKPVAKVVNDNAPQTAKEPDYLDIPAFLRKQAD
# [26] = target: T2, Cell division protein FtsZ (Bacillus subtilis, UniProt A5Z1V5); test: Inhibition of FtsZ in Bacillus subtilis assessed as disruption of Z ring formation
# T2 sequence (A5Z1V5 whole entry): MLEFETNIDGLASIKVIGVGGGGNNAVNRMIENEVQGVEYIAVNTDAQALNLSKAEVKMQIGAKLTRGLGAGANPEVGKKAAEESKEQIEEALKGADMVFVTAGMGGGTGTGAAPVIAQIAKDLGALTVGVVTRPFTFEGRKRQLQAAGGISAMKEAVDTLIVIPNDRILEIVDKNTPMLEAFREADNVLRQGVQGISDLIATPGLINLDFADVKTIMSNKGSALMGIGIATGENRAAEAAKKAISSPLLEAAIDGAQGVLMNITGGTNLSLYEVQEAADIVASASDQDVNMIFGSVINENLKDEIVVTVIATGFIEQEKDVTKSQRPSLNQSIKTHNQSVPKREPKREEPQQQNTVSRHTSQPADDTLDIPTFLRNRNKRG
# [27] = system: Enterococcus faecium; test: Antibacterial activity against vancomycin-resistant Enterococcus faecium ATCC 51559 assessed as bacterial growth inhibition incubated for 24 hrs by CLSI protocol based broth microdilution method; settings: ATCC 51559, 24 h
# [28] = system: Enterococcus faecium; test: Antibacterial activity against vancomycin-susceptible Enterococcus faecium ATCC19434 assessed as bacterial growth inhibition incubated for 24 hrs by CLSI protocol based broth microdilution method; settings: ATCC19434, 24 h
smiles,measurement,setting,value
C[n+]1cc2c3c(ccc2c2ccc4cc5c(cc4c21)OCO5)OCO3.[Cl-] [SANGUINARIUM CHLORIDE],MIC,[1],4 µg/mL
same,MIC,[2],4 µg/mL
same,MIC,[3],4 µg/mL
same,MIC,[4],2 µg/mL
same,MIC,[5],16 µg/mL
same,MIC,[6],> 64 µg/mL
same,MIC,[7],32 µg/mL
same,MIC,[8],8 µg/mL
same,MIC,[9],16 µg/mL
same,MIC,[10],8 µg/mL
same,MIC,[11],8 µg/mL
same,MIC,[12],2 µg/mL
same,MIC,[13],32 µg/mL
same,MBC,[14],> 64 µg/mL
same,MBC,[15],> 64 µg/mL
same,MBC,[16],128 µg/mL
same,MBC,[17],64 µg/mL
same,MBC,[18],> 64 µg/mL
same,MIC,[19],64 µg/mL
same,Ratio,[20],>32
same,Ratio,[21],8
same,Ratio,[22],16
same,Ratio,[23],>64
same,Ratio,[24],64
same,IC50,[25],12.5 µM
same,IC50,[26],2720 nM
same,MIC,[27],32 µg/mL
same,MIC,[28],64 µg/mL
